{
  "source": "paper PMC8159431",
  "about": "(Chemical Science, 2020)",
  "type_in_all_cases": "binding",
  "key": {"Aβ40 aggregates": {"target": "Aβ40 aggregates (Homo sapiens, UniProt P05067)", "sequence (P05067 672-711 limits assumed)": "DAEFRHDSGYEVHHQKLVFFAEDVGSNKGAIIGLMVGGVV", "method_in_brief": "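Aβ40 aggregates were taken at 90 min, 200 min and 24 h from a compound-free aggregation run and ultracentrifuged. They were titrated with a range of probe concentrations, and fluorescence intensity was read. Kd was obtained by curve fitting (n = 3). Binding ratio is Kd relative to the Kd of the 50% sucrose tau fraction.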"}, "[1]": {"target": "tau (0N4R) aggregates, sucrose gradient fractions (Homo sapiens, UniProt P10636)", "sequence (P10636 1-383 isoform P10636-6)": "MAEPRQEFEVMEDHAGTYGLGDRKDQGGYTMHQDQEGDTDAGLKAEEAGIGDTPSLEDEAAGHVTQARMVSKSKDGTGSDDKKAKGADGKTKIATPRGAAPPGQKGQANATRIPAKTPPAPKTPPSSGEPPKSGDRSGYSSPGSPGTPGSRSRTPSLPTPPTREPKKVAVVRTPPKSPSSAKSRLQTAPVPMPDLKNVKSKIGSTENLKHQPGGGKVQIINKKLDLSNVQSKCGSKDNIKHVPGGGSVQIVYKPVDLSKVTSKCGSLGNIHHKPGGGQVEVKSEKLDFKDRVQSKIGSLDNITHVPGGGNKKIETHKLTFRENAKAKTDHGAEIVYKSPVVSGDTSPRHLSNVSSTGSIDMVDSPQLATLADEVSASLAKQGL", "method_in_brief": "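Tau aggregates were separated by sucrose gradient ultracentrifugation into 10–50% fractions, and the 20% fraction was characterised by TEM. Each fraction was titrated with the test compound and fluorescence intensity was read. Kd was obtained by curve fitting (n = 3–6). Ratios compare Kd with the 50% sucrose tau Kd, and tau Kd with the Kd for Aβ40 aggregates at 200 min.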"}, "[2]": {"target": "tau aggregates (Tau-441 human) (Homo sapiens, UniProt P10636)", "sequence (P10636 1-441 isoform P10636-8)": "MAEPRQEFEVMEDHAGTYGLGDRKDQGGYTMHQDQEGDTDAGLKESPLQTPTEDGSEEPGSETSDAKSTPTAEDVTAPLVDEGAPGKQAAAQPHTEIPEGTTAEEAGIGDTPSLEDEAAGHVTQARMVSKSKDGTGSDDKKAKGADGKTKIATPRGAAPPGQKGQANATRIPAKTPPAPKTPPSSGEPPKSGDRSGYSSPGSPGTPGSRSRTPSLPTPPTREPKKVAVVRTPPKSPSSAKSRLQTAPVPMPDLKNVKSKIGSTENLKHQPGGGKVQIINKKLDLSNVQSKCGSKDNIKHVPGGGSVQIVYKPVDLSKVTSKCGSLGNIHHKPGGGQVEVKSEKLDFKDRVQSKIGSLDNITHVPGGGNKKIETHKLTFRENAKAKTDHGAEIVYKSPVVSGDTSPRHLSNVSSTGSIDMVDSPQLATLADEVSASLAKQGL", "test": "Fluorimeter assay with aliquots of the tau aggregation", "conditions": "tau aggregates at different time points"}},
  "note": "Where two headings read alike, the source gives them in different places.",
  "data": [
    {"smiles": "O=C(O)Cc1cc(-c2ccc(C(=O)O)s2)sc1-c1ccc(-c2sc(-c3ccc(C(=O)O)s3)cc2CC(=O)O)s1", "note": "[pFTAA, 3''',4'-bis(carboxymethyl)-[2,2':5',2'':5'',2''':5''',2''''-quinquethiophene]-5,5''''-dicarboxylic acid]", "values": [
      {"measurement": "binding ratio (Kd compared with the 50% sucrose tau Kd)", "setting": "Aβ40 aggregates; 200 minute Aβ", "value": 5},
      {"measurement": "binding ratio (Kd compared with the 50% sucrose tau Kd)", "setting": "Aβ40 aggregates; 24 hour Aβ", "value": 3},
      {"measurement": "Kd", "setting": "Aβ40 aggregates; Aβ40 aggregates at 90 min", "value": "no binding affinity"},
      {"measurement": "Kd", "setting": "Aβ40 aggregates; Kd, Aβ40 aggregates at 200 min", "value": "930 ± 300", "unit": "nM"},
      {"measurement": "Kd", "setting": "Aβ40 aggregates; Kd, Aβ40 aggregates at 24 h", "value": "650 ± 190", "unit": "nM"},
      {"measurement": "binding ratio (Kd compared with the 50% sucrose tau Kd)", "setting": "[1]; 10% sucrose tau", "value": 148},
      {"measurement": "binding ratio (Kd compared with the 50% sucrose tau Kd)", "setting": "[1]; 20% sucrose tau", "value": 14},
      {"measurement": "binding ratio (Kd compared with the 50% sucrose tau Kd)", "setting": "[1]; 30% sucrose tau", "value": 26},
      {"measurement": "binding ratio (Kd compared with the 50% sucrose tau Kd)", "setting": "[1]; 40% sucrose tau", "value": 6},
      {"measurement": "binding ratio (Kd compared with the 50% sucrose tau Kd)", "setting": "[1]; 50% sucrose tau", "value": 1},
      {"measurement": "Kd", "setting": "[1]; 10% sucrose tau fraction", "value": "29600 ± 2100", "unit": "nM"},
      {"measurement": "Kd", "setting": "[1]; 20% sucrose tau fraction", "value": "2750 ± 570", "unit": "nM"},
      {"measurement": "Kd", "setting": "[1]; 40% sucrose tau fraction", "value": "1290 ± 200", "unit": "nM"},
      {"measurement": "Kd", "setting": "[1]; 50% sucrose tau fraction", "value": "200 ± 10", "unit": "nM"},
      {"measurement": "emission spectrum shift over the tau aggregation", "setting": "[2]", "value": "No emission spectrum shifts"}
    ]}
  ]
}
